Active and inactive are the calls of the source. The calls are words filed in the database; no cut-off is given here. Bounds are passed on as bounds.

What is called Papp A→B is the apparent permeability from the apical to the basolateral side of a cell layer. As usually defined, the IC50 is the concentration needed to halve the response being measured. In general, inhibition in vivo refers to the drop in the measured response relative to a control, in per cent. As a reminder, the solubility is how much of the substance goes into solution per volume.

Series [1] is described as follows: Permeability from apical to basolateral side in human Caco-2 cells. The class given is ADME, cell-based.
A short description of series [2]: Drug level in OF1 mouse blood at 30 mg/kg, po after 1 hr. It counts as ADME, organism-based, OF. Also on record: dose 30 mg/kg, route oral. The settings on record: read-out: Drug uptake. In outline: (§1)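 Female OF1 mice, 8 weeks old, dosed orally, then LPS (20 mg/kg) injected 1 h later. Blood taken 1 h after LPS, and compound blood levels quantified by LC–MS/MS.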

In series [3] the test system is Mus musculus. In words: Antiinflammatory activity in po dosed OF1 mouse assessed as inhibition of LPS-induced TNFalpha release administered 1 hr prior to LPS challenge measured by ELISA. The class given is functional. In outline: (§2)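 Female OF1 mice, 8 weeks old, given compound orally; LPS (20 mg/kg) injected 1 h later. Blood withdrawn 1 h after LPS. Plasma mouse TNFα measured by ELISA; inhibition reported as percent.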
On the technique in general: ELISA stands for enzyme-linked immunosorbent assay.

Series [4] deals with Mus musculus. In words: Antiinflammatory activity in po dosed OF1 mouse assessed as inhibition of LPS-induced TNFalpha release administered 6 hr prior to LPS challenge measured by ELISA. It counts as functional. Also noted: scale not given: the % may be the effect or the level left.
Series [5] concerns the target Cyclin-dependent kinase 2 (Homo sapiens, UniProt P24941). Briefly: Inhibition of CDK2.
Another series relates to THP-1. In words: Cytotoxicity against human THP1 cells. The class given is cell-based.
The subject of series [6] is Mus musculus. In words: Antiinflammatory activity in OF1 mouse assessed as inhibition of LPS-induced TNFalpha release at 30 mg/kg, po administered 1 hr prior to LPS challenge measured by ELISA. It counts as functional, organism-based. Also noted: dose 30 mg/kg. In outline:
as §2

Series [7] addresses Mitogen-activated protein kinase 9 (Homo sapiens, UniProt P45984). Briefly: Inhibition of JNK2.
For series [8], the system named is Mus musculus. In words: Antiinflammatory activity in OF1 mouse assessed as inhibition of LPS-induced TNFalpha release at 100 mg/kg, po administered 1 hr prior to LPS challenge. It counts as functional. In outline:
as §2

For series [9], the target named is Mitogen-activated protein kinase 14 (Homo sapiens, UniProt Q16539). In words: Inhibition of p38alpha.
Series [10] is described as follows: Drug level in OF1 mouse blood at 100 mg/kg, po after 1 hr. The class given is ADME, organism-based, OF. Also on record: dose 100 mg/kg, route oral. To be noted: read-out: Drug uptake. The essentials: as §1
Series [11] deals with Mus musculus. In words: Antiinflammatory activity in po dosed OF1 mouse assessed as inhibition of LPS-induced TNFalpha release administered 4 hr prior to LPS challenge measured by ELISA. It counts as functional. Also on record: scale not given: the % may be the effect or the level left.
Series [12] can be described thus: Drug level in po dosed OF1 mouse blood after 6 hr. It counts as ADME, organism-based, OF. To be noted: read-out: Drug uptake.
Series [13] deals with Mitogen-activated protein kinase 8 (Homo sapiens, UniProt P45983). In words: Inhibition of JNK1.
The nature of series [14]: Aqueous solubility at pH 1 to 6.8. It counts as physicochemical. The settings on record: aqueous medium.
Series [15] can be described thus: Drug level in po dosed OF1 mouse blood after 4 hr. To be noted: read-out: Drug uptake. It counts as ADME, organism-based, OF.
A short description of series [16]: Drug level in po dosed OF1 mouse blood after 1 hr. It counts as ADME, organism-based, OF. To be noted: read-out: Drug uptake. The essentials:
as §1

Mitogen-activated protein kinase 14, sequence (Q16539 whole entry): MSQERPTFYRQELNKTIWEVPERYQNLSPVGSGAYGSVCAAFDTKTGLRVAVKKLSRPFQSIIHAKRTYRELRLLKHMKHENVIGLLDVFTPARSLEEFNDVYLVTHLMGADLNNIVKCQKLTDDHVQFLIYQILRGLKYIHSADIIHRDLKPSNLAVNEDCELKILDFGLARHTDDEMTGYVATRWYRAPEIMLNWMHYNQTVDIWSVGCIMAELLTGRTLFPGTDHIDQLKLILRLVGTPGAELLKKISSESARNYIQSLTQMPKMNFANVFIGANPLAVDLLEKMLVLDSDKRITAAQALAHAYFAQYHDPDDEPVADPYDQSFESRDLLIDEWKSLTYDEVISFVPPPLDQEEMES
Mitogen-activated protein kinase 8, sequence (P45983 whole entry): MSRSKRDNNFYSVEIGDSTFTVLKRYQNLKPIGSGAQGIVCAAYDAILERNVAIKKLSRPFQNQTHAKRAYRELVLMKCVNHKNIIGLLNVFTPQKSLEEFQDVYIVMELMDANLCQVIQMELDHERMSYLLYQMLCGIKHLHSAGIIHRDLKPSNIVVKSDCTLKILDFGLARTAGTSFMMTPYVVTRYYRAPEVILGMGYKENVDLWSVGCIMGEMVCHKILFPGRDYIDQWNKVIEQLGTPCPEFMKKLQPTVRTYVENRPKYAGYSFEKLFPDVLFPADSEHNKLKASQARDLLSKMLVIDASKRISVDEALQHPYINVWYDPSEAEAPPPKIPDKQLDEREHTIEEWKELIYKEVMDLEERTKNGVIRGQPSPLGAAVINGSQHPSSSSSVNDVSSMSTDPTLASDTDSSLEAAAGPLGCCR
Mitogen-activated protein kinase 9, sequence (P45984 whole entry): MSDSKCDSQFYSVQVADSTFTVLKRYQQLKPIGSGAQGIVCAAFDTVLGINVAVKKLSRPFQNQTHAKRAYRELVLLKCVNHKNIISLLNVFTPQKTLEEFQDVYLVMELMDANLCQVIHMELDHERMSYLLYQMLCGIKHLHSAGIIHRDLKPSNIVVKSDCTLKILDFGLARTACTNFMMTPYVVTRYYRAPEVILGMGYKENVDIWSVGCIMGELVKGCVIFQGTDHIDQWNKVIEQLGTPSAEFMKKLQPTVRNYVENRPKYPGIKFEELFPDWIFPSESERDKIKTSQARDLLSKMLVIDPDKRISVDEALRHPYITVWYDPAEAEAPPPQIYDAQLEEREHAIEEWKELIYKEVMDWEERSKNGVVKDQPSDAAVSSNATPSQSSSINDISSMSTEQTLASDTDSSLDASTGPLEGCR

For the molecule `COc1ccc(-n2cc(-c3ccc4c(c3)C(=O)NCC4)c(N)n2)cc1`, in series [1], the apical-to-basolateral permeability (Papp A→B) came to 48.3 ×10⁻⁶ cm/s.
For `Nc1nn(-c2cccc(-c3ccc4cc[nH]c4c3)c2)cc1-c1ccc2c(c1)CCNC2=O`, the concentration at 1 h in series [2] is 1.7 µM; in [10] it was 17.4 µM; in [16] it was 14.1 µM. Besides, in the series on Mus musculus [3], the “inhibition (INH)” value was found to be 66%. Further, the Activity in the series on Mus musculus [4] is listed as 67%; with Mus musculus [11], 23%. The IC50 in series [5] was over 10 µM; in the series on THP-1 it was over 20 µM; in series [7] it was over 10 µM; in series [9], over 10 µM; in [13], over 10 µM. For the same molecule, in the series on Mus musculus [6], the outcome was inactive. In addition, the inhibition in vivo at 100 mg/kg in the series with Mus musculus [8] came to 68%. Besides, the concentration at 6 h in [12] worked out at 25.8 µM. This molecule also displayed a solubility in [14] of under 2 µg/mL. Also, the concentration at 4 h in series [15] was found to be 6.8 µM.

(Values after ChEMBL document CHEMBL1159125, “Novel 3-aminopyrazole inhibitors of MK-2 discovered by scaffold hopping strategy” (Bioorg Med Chem Lett, 2010).)
